Data reported in ChEMBL document CHEMBL2380272, “Biological evaluation of bisbenzaldehydes against four Mycobacterium species” (Eur J Med Chem, 2013).
≈ marks a conversion by molar mass, not a printed value.

These compounds were tested on Mycobacterium tuberculosis variant bovis (assay: Antimycobacterial activity against Mycobacterium bovis AN5 assessed as growth inhibition after 6 days by luciferase reporter gene assay). Settings: AN5, 144 h.
Type: functional
Outline: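 Mycobacteria carrying the pSMT1 luciferase reporter plasmid. Compounds came from 10 mM DMSO stocks and were serially diluted in 7H9 + 10% FCS. Thawed bacteria were filtered, recovered 1 h at 37 °C, then added at 50 000 RLU/mL. After 6 days of culture, light was read for 10 s after adding 1% n-decanal. Triplicates were run, and MIC50 was the concentration giving 50% growth inhibition.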
Work on `O=Cc1ccc(OCCCCCCCOc2ccc(C=O)cc2)cc1` yielded an MIC50 of 0.97 µM (≈ 0.33 µg/mL). `O=Cc1ccc(OCCCCOc2ccc(C=O)cc2)cc1` was tested, and the MIC50 was 2.51 µM (≈ 0.749 µg/mL). `O=Cc1ccc(OCCCCCCCCOc2ccc(C=O)cc2)cc1` showed an MIC50 of 0.95 µM (≈ 0.337 µg/mL). Compound `O=Cc1ccc(OCCCCCCOc2ccc(C=O)cc2)cc1` has an MIC50 of 0.94 µM (≈ 0.307 µg/mL). `O=Cc1ccc(OCCOc2ccc(C=O)cc2)cc1` showed an MIC50 of 2.41 µM (≈ 0.651 µg/mL). `O=Cc1ccc(OCCCOc2ccc(C=O)cc2)cc1` was tested, and the MIC50 was 2.65 µM (≈ 0.753 µg/mL). With `O=Cc1ccc(OCCCCCCCCCOc2ccc(C=O)cc2)cc1` the MIC50 was 1.01 µM (≈ 0.372 µg/mL). `O=Cc1ccc(OCCCCCCCCCCCOc2ccc(C=O)cc2)cc1` showed an MIC50 of 0.71 µM (≈ 0.282 µg/mL). `NNC(=O)c1ccncc1` [ISONIAZID] was tested, and the MIC50 was < 0.1 µM. `O=Cc1ccc(OCCCCCOc2ccc(C=O)cc2)cc1` gave an MIC50 of 1.69 µM (≈ 0.528 µg/mL). `O=Cc1ccc(OCCCCCCCCCCCCOc2ccc(C=O)cc2)cc1` showed an MIC50 of 0.64 µM (≈ 0.263 µg/mL). For `O=Cc1ccc(OCCCCCCCCCCOc2ccc(C=O)cc2)cc1`, the MIC50 was 0.81 µM (≈ 0.31 µg/mL). In the case of `O=Cc1ccc(OCOc2ccc(C=O)cc2)cc1`, the MIC50 is reported as 2.93 µM (≈ 0.751 µg/mL).
